Source: ChEMBL document CHEMBL4014338, “Discovery of Small Molecules as Multi-Toll-like Receptor Agonists with Proinflammatory and Anticancer Activities” (J Med Chem, 2017)

Legend:
HeLa [1] = experiment: Cell cycle arrest in human HeLa cells assessed as accumulation at G0/G1 phase at 10 uM after 24 hrs by propidium iodide staining based flow cytometry (reference value: 52%); assay type: functional
Toll-like receptor 3 = target: T1, Toll-like receptor 3 (Homo sapiens, UniProt O15455); experiment: Agonist activity at human TLR3 expressed in HEK293 cells assessed as induction of NF-kB activation-mediated SEAP production after 24 hrs by HTS assay; assay type: cell-based
T1 sequence (O15455 whole entry): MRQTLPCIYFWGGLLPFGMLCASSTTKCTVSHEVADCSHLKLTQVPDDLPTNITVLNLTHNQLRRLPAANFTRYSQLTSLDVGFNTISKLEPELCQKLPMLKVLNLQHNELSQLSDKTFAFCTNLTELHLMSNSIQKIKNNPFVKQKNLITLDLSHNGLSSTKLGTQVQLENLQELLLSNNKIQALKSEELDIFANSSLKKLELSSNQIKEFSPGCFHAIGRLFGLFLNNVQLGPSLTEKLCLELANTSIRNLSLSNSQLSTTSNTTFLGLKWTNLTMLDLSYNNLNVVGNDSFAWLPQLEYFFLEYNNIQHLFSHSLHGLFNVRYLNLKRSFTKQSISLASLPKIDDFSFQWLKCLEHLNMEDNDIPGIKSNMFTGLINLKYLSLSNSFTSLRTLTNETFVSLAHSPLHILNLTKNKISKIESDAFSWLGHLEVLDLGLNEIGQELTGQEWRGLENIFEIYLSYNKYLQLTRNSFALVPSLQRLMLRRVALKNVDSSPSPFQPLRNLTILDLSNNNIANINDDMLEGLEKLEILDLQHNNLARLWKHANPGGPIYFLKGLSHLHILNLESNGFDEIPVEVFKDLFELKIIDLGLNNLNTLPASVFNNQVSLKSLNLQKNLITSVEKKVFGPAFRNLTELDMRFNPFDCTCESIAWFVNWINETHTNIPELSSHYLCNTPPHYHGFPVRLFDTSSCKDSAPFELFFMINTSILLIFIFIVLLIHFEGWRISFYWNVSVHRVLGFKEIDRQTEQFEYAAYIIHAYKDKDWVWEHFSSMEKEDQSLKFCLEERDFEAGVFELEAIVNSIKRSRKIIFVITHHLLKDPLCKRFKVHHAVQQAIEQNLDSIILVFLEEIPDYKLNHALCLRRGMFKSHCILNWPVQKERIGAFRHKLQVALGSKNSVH
Procedure, shortened: (§1)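 Stable HEK293 lines expressing a single hTLR plus a SEAP reporter, grown in DMEM/10% FBS with selective antibiotics. Seeded at 5 × 10^4 cells/well for 24 h at 37 °C, then treated 24 h. Supernatant mixed with QUANTI-Blue, 1 h at 37 °C, OD 620 nm. Cognate agonists: Pam3CSK4 (TLR2), poly I:C (TLR3), LPS (TLR4), FLA-BS (TLR5), R848 (TLR7). EC50 as mean ± SD.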

Toll-like receptor 2 = Toll-like receptor 2 (Homo sapiens, UniProt O60603); experiment: Agonist activity at human TLR2 expressed in HEK293 cells assessed as induction of NF-kB activation-mediated SEAP production after 24 hrs by HTS assay; assay type: cell-based; procedure, shortened: as §1
Sequence of Toll-like receptor 2 (O60603 whole entry): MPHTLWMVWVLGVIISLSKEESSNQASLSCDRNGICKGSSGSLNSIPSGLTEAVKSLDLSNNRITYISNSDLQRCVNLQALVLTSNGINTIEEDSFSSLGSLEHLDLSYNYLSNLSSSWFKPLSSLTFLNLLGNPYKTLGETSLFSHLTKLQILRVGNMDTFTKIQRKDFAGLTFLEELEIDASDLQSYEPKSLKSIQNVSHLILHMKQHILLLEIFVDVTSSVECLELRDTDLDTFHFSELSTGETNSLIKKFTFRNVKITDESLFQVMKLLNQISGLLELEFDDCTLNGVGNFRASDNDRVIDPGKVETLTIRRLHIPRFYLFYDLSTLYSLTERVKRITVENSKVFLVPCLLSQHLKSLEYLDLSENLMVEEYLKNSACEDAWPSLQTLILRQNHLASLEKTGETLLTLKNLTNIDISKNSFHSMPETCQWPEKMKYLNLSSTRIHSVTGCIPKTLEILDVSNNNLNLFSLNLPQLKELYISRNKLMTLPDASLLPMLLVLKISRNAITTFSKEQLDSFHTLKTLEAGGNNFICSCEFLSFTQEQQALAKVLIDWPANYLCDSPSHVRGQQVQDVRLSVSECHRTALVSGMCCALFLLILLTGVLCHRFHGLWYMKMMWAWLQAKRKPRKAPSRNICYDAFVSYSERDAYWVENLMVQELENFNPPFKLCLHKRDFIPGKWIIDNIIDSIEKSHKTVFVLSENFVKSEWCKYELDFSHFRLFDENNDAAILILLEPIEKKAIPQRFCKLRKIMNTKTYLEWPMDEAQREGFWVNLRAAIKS

[2] = target: Toll-like receptor 3/8/9 (Homo sapiens) (UniProt O15455+Q9NR96+Q9NR97); experiment: Agonist activity at TLR3/TLR8/TLR9 in human THP1 cells assessed as increase in TNFalpha mRNA level after 12 hrs by qRT-PCR method; assay type: cell-based
Sequence of Toll-like receptor 3/8/9 (Homo sapiens) (Q9NR96 whole entry, looked up, one chain of several): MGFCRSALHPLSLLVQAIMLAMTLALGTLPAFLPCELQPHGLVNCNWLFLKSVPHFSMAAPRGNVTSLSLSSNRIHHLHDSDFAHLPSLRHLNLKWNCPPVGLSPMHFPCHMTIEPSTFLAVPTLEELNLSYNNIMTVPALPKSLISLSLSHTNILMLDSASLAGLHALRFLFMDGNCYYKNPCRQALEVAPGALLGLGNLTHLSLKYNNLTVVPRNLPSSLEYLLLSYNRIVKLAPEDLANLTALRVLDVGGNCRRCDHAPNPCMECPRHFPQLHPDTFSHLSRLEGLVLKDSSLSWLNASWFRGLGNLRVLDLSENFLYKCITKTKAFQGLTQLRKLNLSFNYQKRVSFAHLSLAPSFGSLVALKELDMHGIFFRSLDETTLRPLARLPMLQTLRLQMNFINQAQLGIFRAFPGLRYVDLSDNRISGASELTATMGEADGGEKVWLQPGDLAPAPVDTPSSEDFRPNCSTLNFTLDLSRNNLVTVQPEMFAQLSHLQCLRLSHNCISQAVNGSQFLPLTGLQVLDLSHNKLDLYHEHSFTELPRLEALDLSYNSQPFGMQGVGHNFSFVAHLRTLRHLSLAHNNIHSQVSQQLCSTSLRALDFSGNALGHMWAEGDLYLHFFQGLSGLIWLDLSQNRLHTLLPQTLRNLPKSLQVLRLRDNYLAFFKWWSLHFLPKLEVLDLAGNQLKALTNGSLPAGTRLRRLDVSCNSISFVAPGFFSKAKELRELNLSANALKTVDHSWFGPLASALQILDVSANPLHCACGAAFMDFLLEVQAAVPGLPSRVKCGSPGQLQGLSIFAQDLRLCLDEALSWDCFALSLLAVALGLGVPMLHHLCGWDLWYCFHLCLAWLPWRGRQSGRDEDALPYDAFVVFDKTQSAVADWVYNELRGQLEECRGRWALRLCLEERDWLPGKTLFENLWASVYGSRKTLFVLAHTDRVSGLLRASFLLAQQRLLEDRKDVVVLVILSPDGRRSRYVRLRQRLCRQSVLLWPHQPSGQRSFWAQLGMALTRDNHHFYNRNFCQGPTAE
Sequence of Toll-like receptor 3/8/9 (Homo sapiens) (Q9NR97 whole entry, looked up, one chain of several): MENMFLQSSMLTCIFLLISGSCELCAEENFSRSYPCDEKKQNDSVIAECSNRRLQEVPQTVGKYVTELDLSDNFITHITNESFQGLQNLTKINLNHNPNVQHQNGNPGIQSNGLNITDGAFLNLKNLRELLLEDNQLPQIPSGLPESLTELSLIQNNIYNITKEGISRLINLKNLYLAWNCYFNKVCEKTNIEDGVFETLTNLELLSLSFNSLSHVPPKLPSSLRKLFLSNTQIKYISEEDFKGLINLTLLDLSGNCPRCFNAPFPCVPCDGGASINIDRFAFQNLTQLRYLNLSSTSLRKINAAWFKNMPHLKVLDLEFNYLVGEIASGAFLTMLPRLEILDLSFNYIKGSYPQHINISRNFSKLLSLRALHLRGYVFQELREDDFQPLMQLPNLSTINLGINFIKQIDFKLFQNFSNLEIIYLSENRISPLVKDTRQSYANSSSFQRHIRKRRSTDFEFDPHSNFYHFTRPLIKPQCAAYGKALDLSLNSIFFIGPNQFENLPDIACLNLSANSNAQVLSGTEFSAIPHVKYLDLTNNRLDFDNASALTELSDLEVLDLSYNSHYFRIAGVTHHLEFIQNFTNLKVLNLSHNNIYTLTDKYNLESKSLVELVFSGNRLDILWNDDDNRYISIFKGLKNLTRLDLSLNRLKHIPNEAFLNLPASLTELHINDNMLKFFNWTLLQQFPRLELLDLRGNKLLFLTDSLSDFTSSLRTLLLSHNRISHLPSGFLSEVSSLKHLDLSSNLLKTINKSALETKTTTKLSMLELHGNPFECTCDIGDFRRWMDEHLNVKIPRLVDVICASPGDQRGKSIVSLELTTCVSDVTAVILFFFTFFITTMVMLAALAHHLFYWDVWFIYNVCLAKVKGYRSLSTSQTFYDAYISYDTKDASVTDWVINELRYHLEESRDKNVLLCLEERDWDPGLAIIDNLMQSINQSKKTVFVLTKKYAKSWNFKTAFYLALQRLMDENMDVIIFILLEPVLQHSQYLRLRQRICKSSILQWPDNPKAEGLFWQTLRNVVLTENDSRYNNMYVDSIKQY
Procedure, shortened: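 THP-1 cells (1.5 × 10^6/well) differentiated with PMA (20 nM) for 2 days, then 24 h in fresh RPMI 1640; nonadherent cells removed. Treated with indicated compound concentrations for 12 h, washed with PBS, and mRNA measured by qRT-PCR. Expressed as fold change versus untreated control, poly I:C (5 μg/mL) as reference. Mean ± SD of three independent experiments.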

HeLa [3] = experiment: Antiproliferative activity against human HeLa cells after 24 hrs by WST1 assay; assay type: functional, cell-based
Procedure, shortened: (§2)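 Cells seeded at 5 × 10^3/well and left 24 h, then given a concentration series for 24, 48 or 72 h. WST-1 reagent added and incubated at 37 °C for 30 min–2 h until color change; absorbance 450 nm. Growth inhibition = (1 − [sample − background]/[control − background]) × 100. IC50 mean ± SD, three cell preparations.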

HeLa [4] = experiment: Antiproliferative activity against human HeLa cells after 72 hrs by WST1 assay; assay type: functional, cell-based; procedure, shortened: as §2
HMEC [5] = experiment: Antiproliferative activity against HMEC after 48 hrs by WST1 assay; assay type: cell-based; conditions: Homo sapiens; procedure, shortened: as §2
HMEC [6] = experiment: Antiproliferative activity against HMEC after 72 hrs by WST1 assay; assay type: cell-based; conditions: Homo sapiens; procedure, shortened: as §2
HeLa [7] = experiment: Cell cycle arrest in human HeLa cells assessed as accumulation at S phase at 10 uM after 24 hrs by propidium iodide staining based flow cytometry (reference value: 31%); assay type: functional
HeLa [8] = experiment: Cell cycle arrest in human HeLa cells assessed as accumulation at G2/M phase at 10 uM after 24 hrs by propidium iodide staining based flow cytometry (reference value: 17%); assay type: functional
HeLa [9] = experiment: Cell cycle arrest in human HeLa cells assessed as accumulation at S phase at 30 uM after 24 hrs by propidium iodide staining based flow cytometry (reference value: 31%); assay type: functional
HeLa [10] = experiment: Cell cycle arrest in human HeLa cells assessed as accumulation at G2/M phase at 30 uM after 24 hrs by propidium iodide staining based flow cytometry (reference value: 17%); assay type: functional
HeLa [11] = experiment: Cell cycle arrest in human HeLa cells assessed as accumulation at G0/G1 phase at 40 uM after 24 hrs by propidium iodide staining based flow cytometry (reference value: 52%); assay type: functional

In the case of `O=[N+]([O-])c1ccc(COc2cc3c(cc2OCc2ccc([N+](=O)[O-])cc2)OC2(C=C3)CCOCC2)cc1`, the Activity (HeLa [1]) is reported as 46%, the EC50 (Toll-like receptor 3) is reported as 4.8 µM and the EC50 (Toll-like receptor 2) is reported as > 100 µM. The Activity [2] was “Dose-dependent effect”, the Activity (HeLa [3]) was “Dose-dependent effect” and the IC50 (HeLa [3]) was 38.6 µM. For the same molecule, the Activity (HeLa [4]) was “Dose-dependent effect”, the IC50 (HeLa [4]) was 2710 nM and the IC50 (HMEC [5]) was > 100 µM. For the same molecule, the IC50 (HMEC [6]) was 79.5 µM, the Activity (HeLa [7]) was 35% and the Activity (HeLa [8]) was 19%. For the same molecule, the Activity (HeLa [9]) was 39%, the Activity (HeLa [10]) was 20% and the Activity (HeLa [11]) was 40%.
